Measured values from PubChem BioAssay.
Active and inactive are the calls of the source.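 How the source made its calls, unless noted: active means GFP response above 150% of the DMSO level; inconclusive means fewer than 70 events counted for a yeast strain; inactive means the rest.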

Experiments:
[1] = RPL19A-GFP modulators, yeast TOR pathway, confirmation, cell-based, S. cerevisiae, flow cytometry, cherry picks, mother/daughter gates (AID 2270;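 active means GFP response below 50% of the DMSO control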); conditions: S. cerevisiae RPL19A-GFP strain, 3 h, at 10 µM, stronger effect = lower value, 100 = same GFP as DMSO wells
[2] = LAP4-GFP expression modulators in yeast, confirmation, cell-based, cherry picks, flow cytometry, mother/daughter gates (AID 2271;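 active means GFP response above 150% of the DMSO control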;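 further: ratio of sample to DMSO plate mean so 100% equals DMSO level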); conditions: S. cerevisiae LAP4-GFP strain, 3 h, at 10 µM, stronger effect = higher value, 100 means same as DMSO control
Summary of the method: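 Material – Alexa Fluor 633-labelled Saccharomyces cerevisiae GFP-fusion strain, single-plex · Incubation – compound exposure 3 h at 30 °C, end-over-end rotation · Measured by – GFP by flow cytometry · Measure – median GFP fluorescence as percent of plate-mean DMSO wells · Control set – positive rapamycin (400 ng/mL), negative DMSO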

[3] = modulators of MEP2-GFP levels in yeast, confirmation, S. cerevisiae, flow cytometry GFP, cherry picks (AID 2272;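 active means GFP response above 150% of the DMSO control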;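 further: ratio of well signal to plate DMSO mean so 100% equals DMSO level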); conditions: S. cerevisiae MEP2-GFP strain, 3 h, at 10 µM, stronger effect = higher value
[4] = AGP1-GFP expression modulators, hit retest, confirmation, cell-based, flow cytometry, S. cerevisiae, cherry picks (AID 2273);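 further: median GFP channel fluorescence over the whole cell population gate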; conditions: S. cerevisiae AGP1-GFP strain, 3 h, at 10 µM
[5] = modulators of CIT2-GFP expression in yeast, confirmation, S. cerevisiae, GFP fusion, cherry picks, mother/daughter gates (AID 2274); conditions: S. cerevisiae CIT2-GFP strain, flow cytometry, 3 h, at 10 µM, stronger effect = higher value
[6] = measured here: daughter cell gate
[7] = measured here: mother cell gate
[8] = measured here: daughter cell gate response
[9] = measured here: mother cell gate response

SMILES	GFP response vs DMSO [1]	GFP response vs DMSO [1, 6]	GFP response vs DMSO [1, 7]	GFP response relative to DMSO [2]	GFP response relative to DMSO [2, 8]	GFP response relative to DMSO [2, 9]	GFP response vs DMSO [3]	GFP response, % of DMSO [4]	GFP response, % of DMSO [5]	GFP response, % of DMSO [5, 6]	GFP response, % of DMSO [5, 7]
CCOc1ccccc1-c1noc(CCC(=O)Nc2cccnc2)n1	98.4% (inactive)	99%	99.2%	107% (inactive)	105%	110%	111% (inactive)	106% (inactive)	110% (inactive)	108%	112%
N#CC(C(=O)NCc1ccccc1)c1nc2ccccc2nc1N1CCCC1 (stereo unspecified)	103% (inactive)	102%	104%	114% (inactive)	108%	117%	117% (inactive)	99.6% (inactive)	111% (inactive)	108%	109%
COc1cccc(C(=O)Nc2ccccc2)c1	98.2% (inactive)	97.4%	96.7%	106% (inactive)	102%	106%	105% (inactive)	95.2% (inactive)	94% (inactive)	93.6%	92.6%
O=C(OCCOc1ccccc1)c1n[nH]c2ccccc12	96.4% (inactive)	95.7%	97.2%	103% (inactive)	97.9%	101%	97.5% (inactive)	102% (inactive)	102% (inactive)	104%	100%
COC(=O)c1sc(-c2ccc(C(C)(C)C)cc2)cc1NC(=O)CCC(=O)O	98.6% (inactive)	97.3%	98.9%	98.7% (inactive)	95.6%	100%	100% (inactive)	95.4% (inactive)	97.8% (inactive)	96.5%	98.7%
Cc1cc(NC(c2ccc(Cl)cc2)c2ccc3cccnc3c2O)no1 (stereo unspecified)	97.8% (inactive)	97.4%	97.6%	108% (inactive)	104%	113%	100% (inactive)	94.5% (inactive)	98.3% (inactive)	99.1%	98.5%
COC(=O)c1ccccc1OCC(=O)NC1CCCCC1	88.9% (inactive)	83.8%	92.2%	135% (inactive)	126%	145%	89.9% (inactive)	91.7% (inactive)	84.1% (inactive)	80.7%	85.5%
COc1ccc(/C=C/C(=O)c2ccc(OC)cc2O)cc1	99.9% (inactive)	100%	99.3%	98.8% (inactive)	99.3%	100%	104% (inactive)	100% (inactive)	102% (inactive)	102%	100%
O=S(=O)(/N=C(/Nc1ccc(F)cc1F)c1ccc(Cl)cc1)c1ccccc1	101% (inactive)	101%	103%	96.5% (inactive)	96.5%	96.5%	102% (inactive)	96.9% (inactive)	96.4% (inactive)	98.3%	95.6%
COC(=O)c1ccc2nc(Nc3nc4ccc(F)cc4s3)sc2c1	101% (inactive)	101%	102%	81.8% (inactive)	84.8%	86%	97.8% (inactive)	97% (inactive)	108% (inactive)	105%	109%
CCOC(=O)/C(=C\c1cn(C)c2ccccc12)[N+](=O)[O-]	98.2% (inactive)	93.4%	93.6%	204% (active)	163%	202%	111% (inactive)	84.2% (inactive)	86.9% (inactive)	88.1%	76%
CN(C)c1ccc(/C=N/NC(=O)c2ccc(Cl)cc2)cc1	98% (inactive)	97%	97.4%	102% (inactive)	97.9%	103%	102% (inactive)	100% (inactive)	97.8% (inactive)	98.3%	95.6%
COc1cc(NC(=O)c2ccccc2F)ccc1NC(=O)c1cc2ccccc2o1	87.2% (inactive)	90.2%	88.8%	97% (inactive)	97.5%	97.3%	107% (inactive)	101% (inactive)	100% (inactive)	97.4%	98.1%
O=C1C=CC(=O)N1c1ccc(Sc2ccc([N+](=O)[O-])cc2)cc1	74% (inactive)	96.8%	61.1%	143% (inactive)	142%	124%	125% (inactive)	106% (inactive)	79.7% (inactive)	90.5%	63.8%
O=C(NN1C(=O)/C(=C\c2ccc(O)c([N+](=O)[O-])c2)SC1=S)c1ccccc1Cl	97.4% (inactive)	95.9%	95.8%	126% (inactive)	106%	129%	123% (inactive)	69.8% (inactive)	107% (inactive)	99.1%	106%
O=C(O)c1ccccc1C(=O)N1CCN(c2ccccc2)CC1	99.2% (inactive)	99.9%	99.7%	96.7% (inactive)	96%	96.1%	98.3% (inactive)	101% (inactive)	103% (inactive)	105%	102%
COc1cccc(CNC(=O)CCC(=O)N2Cc3cccc(OC)c3Oc3ncccc32)c1OC	99.4% (inactive)	99.9%	99.2%	95.4% (inactive)	96%	94%	102% (inactive)	100% (inactive)	104% (inactive)	105%	104%
O=C(c1cc([N+](=O)[O-])cc([N+](=O)[O-])c1)N(Cc1nnc(-c2ccccc2Cl)o1)C1CC1	102% (inactive)	101%	105%	96.2% (inactive)	97.2%	99.3%	102% (inactive)	97.2% (inactive)	107% (inactive)	103%	109%
Cc1ccc(N2CCN(C(=O)c3ccccc3)CC2)c(C)c1	99% (inactive)	99.4%	99.5%	95.4% (inactive)	94.4%	94%	98.3% (inactive)	94.3% (inactive)	107% (inactive)	106%	106%
Oc1cccc(/C=N/c2c(-c3ccco3)nc3ccccn23)c1	96.6% (inactive)	96.2%	96.9%	96.5% (inactive)	97.9%	94.6%	97.5% (inactive)	97.1% (inactive)	96.4% (inactive)	98.3%	94.5%
Cc1ccc(N2C(=O)C3C4C=CC(CNC(=S)N5CCN(c6cccc(C)c6)C(C)C5)(O4)C3C2=O)cc1 (stereo unspecified)	97.3% (inactive)	97.3%	96.7%	92.9% (inactive)	92.9%	94.4%	103% (inactive)	103% (inactive)	100% (inactive)	97.6%	100%
COc1ccc2c(c1)c(C(C)=O)c(C)n2-c1ccccc1OC	96.5% (inactive)	97.8%	95.4%	101% (inactive)	99%	101%	101% (inactive)	107% (inactive)	103% (inactive)	101%	103%
CCN(CC)c1ccc(/C=C/c2ccc3ccc(OC)cc3[n+]2CC)cc1	102% (inactive)	101%	101%	117% (inactive)	113%	119%	133% (inactive)	98.9% (inactive)	107% (inactive)	110%	104%
COc1ccccc1N1CCN(C2CCCN(Cc3cc(F)cc(F)c3)C2)CC1 (stereo unspecified)	96% (inactive)	97.3%	95.9%	98.9% (inactive)	97.5%	98.4%	99.3% (inactive)	102% (inactive)	103% (inactive)	99.3%	104%
COc1cccc(-c2nnc(NC(=O)c3ccc(S(=O)(=O)N4CC(C)OC(C)C4)cc3)o2)c1 (stereo unspecified)	103% (inactive)	103%	102%	95.7% (inactive)	94.2%	96.2%	109% (inactive)	100% (inactive)	100% (inactive)	97.4%	99.3%
CCOc1ccc(-c2noc(-c3ccncc3)n2)cc1OCC	96.4% (inactive)	93.7%	95.7%	106% (inactive)	106%	106%	116% (inactive)	98.8% (inactive)	102% (inactive)	103%	99.3%
